An excerpt weighted towards active compounds, which were near 2.5% of everything screened.
E-sel inducer: induces E-selectin expression in human endothelial cells. P16581. HUVEC E-selectin immunofluorescence imaging; normalized: neutral wells 0, TNF-alpha wells 100. activation, % at 7.58 µM. 260,000 compounds, 0.37% hits. AID 686992;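 active = mean E-selectin-positive cell signal at least 10% of the positive control, reached in at least 60% of replicates, without over 20% cell loss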
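material = human umbilical vein endothelial cells (HUVEC), E-selectin induction | quantity = 3,000 cells/well | medium = EGM-2 growth medium on 0.1% gelatin-coated wells | technique = immunofluorescence imaging | read-out basis = % PE-positive cells | control set = TNF-alpha positive control, DMSO neutral control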
miR122 inh: inhibitors of miR-122 in Huh7 cells; Huh7 miR-122 Renilla luciferase sensor, 48 h; neutral wells = 0, positive control = 100; activation (reporter increase), % at 12.5 µM; 340,000 compounds, 0.3% hits; AID 602342;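 active = mean replicate activation score at least 90 and every replicate individually at or above 90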;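 also: higher luciferase means less miR-122 activity so hits act as miR-122 inhibitors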
FGF22 binding: binders of recombinant human FGF22 by thermal shift | activity (Tm shift, normalised), % at 9.99 µM | 340,000 compounds, 1.5% hits | SYPRO orange fluorescence; percent of sucrose octasulfate shift, DMSO zero | AID 651658 | Q9HCT0;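 active = mean Tm shift, scaled 0 neutral to 100 positive control, at about 1.3% or above, every replicate too, limit read from the data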
Target sequence (Q9HCT0 whole entry, looked up): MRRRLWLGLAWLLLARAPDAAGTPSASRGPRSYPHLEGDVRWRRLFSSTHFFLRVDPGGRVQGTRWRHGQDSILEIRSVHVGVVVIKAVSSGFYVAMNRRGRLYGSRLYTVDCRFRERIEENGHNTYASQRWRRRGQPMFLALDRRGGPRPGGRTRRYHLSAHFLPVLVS
S100A4 inh HTS: blocks human S100A4 binding to myosin IIA peptide; P26447; AID 652163; 360,000 compounds, 0.14% hits; S100A4/TAMRA-MyoIIA peptide fluorescence polarization; inhibition, % at 10.7 µM;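 active = mean inhibition of at least 70% across replicates, with every replicate also reaching that level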
Target sequence (P26447 whole entry, looked up): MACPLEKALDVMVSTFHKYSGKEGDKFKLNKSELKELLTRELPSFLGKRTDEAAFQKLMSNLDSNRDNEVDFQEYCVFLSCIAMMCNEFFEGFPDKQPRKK
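Material: human S100A4 monomer with TAMRA-labelled myosin IIA peptide; buffer or medium: HEPES pH 7.2 with CaCl2, KCl, NaCl, DTT, Triton; compound dosing: one concentration per compound; schedule: 5 min incubation before reading; benchmarks: neutral control DMSO, positive control TFP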
SIRT5 inh: inhibitors of human sirtuin-5 desuccinylase. 330,000 compounds, 1.1% hits. inhibition, % at 15 µM. Q9NXA8. Purified SirT5, succinyl-peptide AMC, trypsin-coupled fluorescence; in the data active = inhibition above about 15%
Target sequence (Q9NXA8 whole entry, looked up): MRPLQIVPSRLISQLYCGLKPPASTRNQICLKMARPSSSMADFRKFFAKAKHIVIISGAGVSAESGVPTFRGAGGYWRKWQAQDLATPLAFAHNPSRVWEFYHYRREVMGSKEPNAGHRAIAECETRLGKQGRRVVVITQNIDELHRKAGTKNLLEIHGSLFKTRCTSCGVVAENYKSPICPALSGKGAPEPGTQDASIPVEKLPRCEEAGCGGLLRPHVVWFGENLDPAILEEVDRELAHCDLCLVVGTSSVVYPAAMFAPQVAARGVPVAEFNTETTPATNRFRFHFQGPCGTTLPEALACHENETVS
An asterisk follows results filed as active; x = no result shown; [ ] = remark or other dose.

SMILES	E-sel inducer	miR122 inh	FGF22 binding	S100A4 inh HTS	SIRT5 inh
C[C@@H]1CN([C@H](C)CO)S(=O)(=O)c2ccc(-c3cccnc3)cc2O[C@H]1CN(C)CC1CCOCC1	-0.1	7.0[16.7 µM]	-0.2	-1.2	0.5
C[C@@H]1CN([C@H](C)CO)S(=O)(=O)c2ccc(C#CC3(O)CCCC3)cc2O[C@@H]1CN(C)C(=O)Nc1cccc(F)c1	-0.2	28.9[16.7 µM]	0.5	4.5	-5.3
COc1ccc2[nH]c(=O)c(CN(CC3CCCO3)C(=S)Nc3ccccc3)cc2c1 (centres undefined)	x	x	43.6*	-4.4	-3.1
Cc1noc2ncnc(Oc3ccc(Cl)cc3Cl)c12	x	x	43.6*	-1.3	-4.2
Cc1ccc(S(=O)(=O)Nc2cccc3c2O[C@@H](CN(C)Cc2ccc(Oc4ccccc4)cc2)[C@@H](C)CN([C@@H](C)CO)C3=O)cc1	1.8	7.7[16.7 µM]	x	-58.5	-9.0
COc1ccc(C(=O)COC(=O)C2CCCN2C(=O)C23CC4CC(CC(C4)C2)C3)cc1 (centres undefined)	0.4	x	43.2*	-0.3	-2.4
Cc1ccc(CNC(=S)Nc2cc(C(=O)O)ccc2C)cc1	x	x	0.0	4.5	1.2
CN(C)C(=O)c1cccc(-c2ccc([C@H]3[C@H]4CN(C(=O)C5CC5)CC(=O)N4[C@H]3CO)cc2)c1	-0.1	x	x	-11.1	3.3
Cc1ccc(S(=O)(=O)Nc2ccc3c(c2)C(=O)N([C@@H](C)CO)C[C@H](C)[C@H](CN(C)Cc2ccccc2)OCCCC[C@H](C)O3)cc1	x	-12.8[16.7 µM]	-0.3	x	x
COc1ccc2c3c([nH]c2c1)[C@@H](CO)N(C(=O)CC1CC1)CC31CN(Cc2cccnc2)C1	0.6	x	-0.2	-1.2	-1.0
C[C@H](CO)N1C[C@H](C)[C@H](CN(C)Cc2ccc(C(=O)Nc3ccccc3N)cc2)Oc2ccc(NC(=O)Cc3cn(C)c4ccccc34)cc2C1=O	x	21.5[16.7 µM]	-0.5	-31.3	23.1*
Cc1ccc2sc(NC(=O)CN3C(=O)CCC3=O)nc2c1C	-0.6	0.6	-0.2	-0.1	-0.1
C[C@H]1CN([C@@H](C)CO)C(=O)c2cccc(NC(=O)CCCCCC(=O)Nc3ccccc3N)c2O[C@@H]1CN(C)Cc1ccccc1	1.3	x	x	x	x
CC(C)C(=O)Nc1cc(S(=O)(=O)Nc2cccc(Cl)c2)ccc1Cl	2.9	255.8*	0.1	-2.1	0.4
Cc1noc(C)c1NC(=O)Nc1cccc2c1O[C@H](CN(C)Cc1ccc(C(=O)Nc3ccccc3N)cc1)[C@@H](C)CN([C@@H](C)CO)C2=O	1.0	x	-0.1	-2.3	22.2*
CC=Cc1ccc2n(c1=O)C[C@H]1[C@H](CO)[C@@H](C(=O)NCCCN3CCOCC3)N(C)[C@@H]21 (mixture of isomers)	-0.3	6.9[16.7 µM]	0.2	-7.4	-0.2
COc1cc(NC(=O)COC(=O)C=C(C)C)c(C)cc1[N+](=O)[O-]	0.9	0.4	43.8*	0.6	2.3
O=C(CCCCCCC(=O)Nc1ccccc1)NO	-0.4	232.4*	0.3	-3.1	x
Cc1c(Cc2ccc3c(c2)OCO3)sc(NC(=O)c2ccccc2)c1C(N)=O	0.1	-2.8	-0.1	-4.8	20.2*
O=C(O)CCCn1cc(NC(=O)COc2ccc([N+](=O)[O-])cc2)cn1	x	x	42.9*	-1.2	1.4
CCCNC(=O)Nc1ccc2c(c1)C(=O)N(C)[C@@H]1CC[C@@H](CC(=O)O)O[C@H]1CO2	-0.1	-16.7[16.7 µM]	1.1	x	x
C[C@H](O)C#Cc1ccc2c(c1)O[C@H](CN(C)Cc1ccc(-c3ccccc3)cc1)[C@@H](C)CN([C@@H](C)CO)S2(=O)=O	-0.1	-40.0[16.7 µM]	-0.3	-2.3	30.3*
O=C(NCc1ccccc1)NCc1cccs1	-0.3	-3.8	43.3*	5.2	-2.9
COc1ccc(NC(=O)N(C)C[C@H]2Oc3ccc(NS(=O)(=O)c4ccccc4)cc3C(=O)N([C@H](C)CO)C[C@H]2C)cc1	x	-5.6[16.7 µM]	0.4	-1.8	-0.7
CC(C)NC(=O)Nc1cccc2c1O[C@@H](CN(C)S(=O)(=O)c1cccs1)[C@@H](C)CN([C@H](C)CO)C2=O	-4.6	2.7[16.7 µM]	x	x	x
SMILES	E-sel inducer	miR122 inh	FGF22 binding	S100A4 inh HTS	SIRT5 inh
COc1ccc(S(=O)(=O)NC[C@@H]2CC[C@H]3[C@H](CN3Cc3cc(F)ccc3F)O2)cc1	x	x	x	68.7	-8.7
COc1ccc(/C=N/N=C2/NC(=O)C(CC(=O)NC(N)=O)S2)cc1 (centres undefined)	0.0	x	-0.1	4.7	2.1
CC(C)Cc1ccc(C(C)C(=O)Nc2ccc(O)cc2)cc1 (centres undefined)	0.1	x	-0.1	6.1	0.3
CCCCC(=O)Nc1nnc(CCOC)s1	-0.2	-4.3	42.9*	-4.0	3.6
COc1ccc(S(=O)(=O)N(C)C[C@@H]2OCCCC[C@@H](C)Oc3ccc(NS(=O)(=O)c4ccc(Cl)cc4)cc3C(=O)N([C@@H](C)CO)C[C@H]2C)cc1	-0.1	x	x	-3.2	16.9*
N#C/C(=C\C=C\c1ccccc1)C(=O)Nc1ccccc1	x	x	44.2*	-3.9	-1.4
COc1cc(C2Nc3ccccc3C(=O)N2NS(C)(=O)=O)c([N+](=O)[O-])cc1OC (centres undefined)	0.0	x	0.2	-4.2	-0.8
O=C(O)CCCC(=O)Nc1cccc([N+](=O)[O-])c1	x	x	43.1*	-1.9	-4.6
COCCNc1nc(-c2cc(C)n(CCc3ccc(OC)cc3)c2C)cs1	10.7	32.6	43.3*	3.8	-3.8
C/C(=N\Nc1ccc([N+](=O)[O-])cc1)c1cc2ccccc2o1	0.3	x	43.7*	3.7	0.4
C[C@@H]1CN([C@H](C)CO)C(=O)c2c(c3ccccc3n2C)-c2ccccc2CO[C@H]1CN(C)S(=O)(=O)c1ccc([N+](=O)[O-])cc1	-0.3	x	-0.9	5.3	32.0*
C[C@@H]1CN([C@@H](C)CO)S(=O)(=O)c2ccc(/C=C/c3ccccc3)cc2O[C@H]1CN(C)C(=O)Nc1ccc(F)cc1	0.9	11.6[16.7 µM]	1.6*	1.8	14.4
O=C(C[C@H]1CC[C@H](NC(=O)C2CCC2)[C@H](CO)O1)NCc1ccccc1Cl	0.4	x	-0.1	4.7	24.9*
CCCN1C(=O)/C(=C2\SC(N3CCCCC3)=NC2=O)c2ccccc21	x	0.4	x	x	x
O=[N+]([O-])c1c(Nc2ccc(O)cc2)cc(N2CCOCC2)c2nonc12	x	x	44.0*	2.1	-1.7
CCc1ccc(NC(=O)CSc2nc3ccccc3c(=O)n2CCCC(=O)NCCCN2CCOCC2)cc1	-0.1	-10.4	43.1*	-3.4	1.2
COc1ccc(/C=C/C(=O)c2ccc(O)cc2)cc1	x	-5.1	1.5*	5.8	x

Source: PubChem BioAssay
